Laboratory results from ChEMBL document CHEMBL1155062, “Antileishmanial activity screening of 5-nitro-2-heterocyclic benzylidene hydrazides” (Bioorg Med Chem, 2008).
Calls of active or inactive are those of the source. No cut-off for these calls is given here.

test system: Leishmania donovani; experiment: Antileishmanial activity against Leishmania donovani promastigotes after 48 hrs by alamar blue assay; assay type: functional, organism-based
Procedure, shortened: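 L. donovani promastigotes grown in RPMI 1640 with 10% fetal calf serum at 26 °C. A 3-day-old culture was diluted to 5 × 10⁵ promastigotes/mL. Drug dilutions were made directly in the cell suspension and incubated 48 h at 26 °C.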

In order of rising IC50:
1. O=C(N/N=C/c1ccc([N+](=O)[O-])s1)c1ccc(Cl)c(Cl)c1  0.41 µM
2. Cc1ccc(C(=O)N/N=C/c2ccc([N+](=O)[O-])o2)cc1N  0.62 µM
3. O=C(N/N=C/c1ccc([N+](=O)[O-])s1)c1ccc(C(F)(F)F)cc1  0.82 µM
4. O=C(N/N=C/c1ccc([N+](=O)[O-])s1)c1ccc(O)cc1  0.89 µM
5. N=C(N)c1ccc(OCCCCCOc2ccc(C(=N)N)cc2)cc1 [PENTAMIDINE]  1.06 µM
6. O=C(N/N=C/c1ccc([N+](=O)[O-])s1)c1ccc(Cl)cc1  1.26 µM
7. O=C(N/N=C/c1ccc([N+](=O)[O-])o1)c1ccc(Cl)c(Cl)c1  1.68 µM
8. O=C(N/N=C/c1ccc([N+](=O)[O-])s1)c1ccc(F)c(Cl)c1  1.92 µM
9. COc1cc(C(=O)N/N=C/c2ccc([N+](=O)[O-])s2)ccc1[N+](=O)[O-]  2 µM
10. O=C(N/N=C/c1ccc([N+](=O)[O-])s1)c1ccc(F)c(F)c1  2.15 µM
11. COc1cc(C(=O)N/N=C/c2ccc([N+](=O)[O-])s2)ccc1C  2.19 µM
12. Cc1ccc(C(=O)N/N=C/c2ccc([N+](=O)[O-])s2)cc1N  2.24 µM
13. Nc1ccc(C(=O)N/N=C/c2ccc([N+](=O)[O-])s2)cc1  2.24 µM
14. Cc1ccc(C(=O)N/N=C/c2ccc([N+](=O)[O-])s2)cc1O  2.3 µM
15. O=C(N/N=C/c1ccc([N+](=O)[O-])o1)c1ccc(O)cc1 [NIFUROXAZIDE]  2.4 µM
16. Nc1ccc(C(=O)N/N=C/c2ccc([N+](=O)[O-])o2)cc1  2.66 µM
17. O=C(N/N=C/c1ccc([N+](=O)[O-])s1)c1cccc(Cl)c1  2.74 µM
18. O=C(N/N=C/c1ccc([N+](=O)[O-])s1)c1cccc(O)c1  2.75 µM
19. O=C(N/N=C/c1ccc([N+](=O)[O-])s1)c1cccc([N+](=O)[O-])c1  2.78 µM
20. O=C(N/N=C/c1ccc([N+](=O)[O-])s1)c1ccc([N+](=O)[O-])cc1  2.81 µM
21. O=C(N/N=C/c1ccc([N+](=O)[O-])s1)c1cccc(C(F)(F)F)c1  3.79 µM
22. Cc1ccc(C(=O)N/N=C/c2ccc([N+](=O)[O-])s2)cc1  4.49 µM
23. COc1ccc(C(=O)N/N=C/c2ccc([N+](=O)[O-])s2)cc1N  4.69 µM
24. Cc1cccc(C(=O)N/N=C/c2ccc([N+](=O)[O-])s2)c1  4.84 µM
25. O=C(N/N=C/c1ccc([N+](=O)[O-])s1)c1ccc([N+](=O)[O-])c(O)c1  5.45 µM
26. O=C(N/N=C/c1ccc([N+](=O)[O-])o1)c1ccc(F)c(Cl)c1  6.42 µM
27. O=C(N/N=C/c1ccc([N+](=O)[O-])s1)c1ccccc1  6.54 µM
28. O=C(N/N=C/c1ccc([N+](=O)[O-])o1)c1ccc([N+](=O)[O-])cc1  6.57 µM
29. COc1ccc(C(=O)N/N=C/c2ccc([N+](=O)[O-])s2)cc1  7.21 µM
30. COc1cc(C(=O)N/N=C/c2ccc([N+](=O)[O-])o2)ccc1[N+](=O)[O-]  7.39 µM
31. O=C(N/N=C/c1ccc([N+](=O)[O-])o1)c1cccc(Cl)c1  7.83 µM
32. O=C(N/N=C/c1ccc([N+](=O)[O-])o1)c1ccc(Cl)cc1  7.83 µM
33. CN(C)c1cccc(C(=O)N/N=C/c2ccc([N+](=O)[O-])o2)c1  7.94 µM
34. NS(=O)(=O)c1cc(C(=O)N/N=C/c2ccc([N+](=O)[O-])s2)ccc1Cl  8.06 µM
35. COc1cccc(C(=O)N/N=C/c2ccc([N+](=O)[O-])s2)c1  8.52 µM
36. O=C(N/N=C/c1ccc([N+](=O)[O-])o1)c1ccc(C(F)(F)F)cc1  8.86 µM
37. COc1cc(C(=O)N/N=C/c2ccc([N+](=O)[O-])o2)ccc1C  8.9 µM
38. COc1ccc(C(=O)N/N=C/c2ccc([N+](=O)[O-])o2)cc1  8.99 µM
39. O=C(N/N=C/c1ccc([N+](=O)[O-])o1)c1ccc(F)c(F)c1  9.49 µM
40. O=C(N/N=C/c1ccc([N+](=O)[O-])o1)c1cccc([N+](=O)[O-])c1  9.86 µM
41. O=C(N/N=C/c1ccc([N+](=O)[O-])o1)c1ccc([N+](=O)[O-])c(O)c1  9.9 µM
42. O=C(N/N=C/c1ccc([N+](=O)[O-])o1)c1cccc(O)c1  10.2 µM
43. O=C(N/N=C/c1ccc([N+](=O)[O-])o1)c1cccc(C(F)(F)F)c1  10.4 µM
44. COc1cccc(C(=O)N/N=C/c2ccc([N+](=O)[O-])o2)c1  10.4 µM
45. Cc1ccc(C(=O)N/N=C/c2ccc([N+](=O)[O-])o2)cc1  11 µM
46. O=C(N/N=C/c1ccc([N+](=O)[O-])o1)c1ccccc1  11.2 µM
47. COc1ccc(C(=O)N/N=C/c2ccc([N+](=O)[O-])o2)cc1N  16.4 µM
48. Cc1cccc(C(=O)N/N=C/c2ccc([N+](=O)[O-])o2)c1  19.8 µM
49. Nc1cc(C(=O)N/N=C/c2ccc([N+](=O)[O-])o2)ccc1O  27 µM
50. NS(=O)(=O)c1cc(C(=O)N/N=C/c2ccc([N+](=O)[O-])o2)ccc1Cl  38.5 µM

Compared with `Nc1ccc(C(=O)N/N=C/c2ccc([N+](=O)[O-])o2)cc1`, `Cc1ccc(C(=O)N/N=C/c2ccc([N+](=O)[O-])o2)cc1` is 2-fold higher in IC90: 14.6 µM for the first, 28.6 µM for the second.

Going from `Cc1ccc(C(=O)N/N=C/c2ccc([N+](=O)[O-])s2)cc1` to `O=C(N/N=C/c1ccc([N+](=O)[O-])s1)c1ccc(O)cc1`, the IC90 falls from 7.95 µM to 4.46 µM (1.8-fold).

`O=C(N/N=C/c1ccc([N+](=O)[O-])o1)c1ccc(F)c(Cl)c1` and `O=C(N/N=C/c1ccc([N+](=O)[O-])o1)c1ccc(F)c(F)c1` are within 1.5-fold of each other in IC90: 19.2 µM for the first, 25.5 µM for the second.

Compared with `CN(C)c1cccc(C(=O)N/N=C/c2ccc([N+](=O)[O-])o2)c1`, `Cc1cccc(C(=O)N/N=C/c2ccc([N+](=O)[O-])o2)c1` is higher in IC90: 24.2 µM for the first, over 36.6 µM for the second.

`COc1ccc(C(=O)N/N=C/c2ccc([N+](=O)[O-])o2)cc1` and `O=C(N/N=C/c1ccc([N+](=O)[O-])o1)c1ccc(O)cc1` [NIFUROXAZIDE] are within 1.5-fold of each other in IC90: 25.9 µM for the first, 17.8 µM for the second.

First: NS(=O)(=O)c1cc(C(=O)N/N=C/c2ccc([N+](=O)[O-])o2)ccc1Cl
Second: O=C(N/N=C/c1ccc([N+](=O)[O-])o1)c1ccc(Cl)c(Cl)c1
The IC90 of the first is 3.3-fold higher: 88.5 µM for the first, 26.9 µM for the second.

`O=C(N/N=C/c1ccc([N+](=O)[O-])o1)c1ccc([N+](=O)[O-])cc1` and `O=C(N/N=C/c1ccc([N+](=O)[O-])o1)c1cccc([N+](=O)[O-])c1` are within 1.5-fold of each other in IC90: 22.4 µM for the first, 26 µM for the second.

Going from `O=C(N/N=C/c1ccc([N+](=O)[O-])s1)c1ccc([N+](=O)[O-])cc1` to `O=C(N/N=C/c1ccc([N+](=O)[O-])s1)c1cccc([N+](=O)[O-])c1`, the IC90 rises from 5.31 µM to 14.3 µM (2.7-fold).

`O=C(N/N=C/c1ccc([N+](=O)[O-])s1)c1ccc(F)c(F)c1` and `O=C(N/N=C/c1ccc([N+](=O)[O-])s1)c1ccc(F)c(Cl)c1` are within 1.5-fold of each other in IC90: 4.92 µM for the first, 4.67 µM for the second.

`O=C(N/N=C/c1ccc([N+](=O)[O-])o1)c1ccccc1` and `O=C(N/N=C/c1ccc([N+](=O)[O-])o1)c1cccc(Cl)c1` are within 1.5-fold of each other in IC90: 29.7 µM for the first, 24.2 µM for the second.

First: COc1ccc(C(=O)N/N=C/c2ccc([N+](=O)[O-])s2)cc1N
Second: Cc1ccc(C(=O)N/N=C/c2ccc([N+](=O)[O-])s2)cc1N
The IC90 of the first is 3.9-fold higher: 18.3 µM for the first, 4.7 µM for the second.

`O=C(N/N=C/c1ccc([N+](=O)[O-])o1)c1cccc(C(F)(F)F)c1` and `O=C(N/N=C/c1ccc([N+](=O)[O-])o1)c1ccc(C(F)(F)F)cc1` are within 1.5-fold of each other in IC90: 24.1 µM for the first, 24.4 µM for the second.

`COc1cc(C(=O)N/N=C/c2ccc([N+](=O)[O-])s2)ccc1C` and `Cc1ccc(C(=O)N/N=C/c2ccc([N+](=O)[O-])s2)cc1O` are within 1.5-fold of each other in IC90: 4.39 µM for the first, 4.59 µM for the second.

Compared with `O=C(N/N=C/c1ccc([N+](=O)[O-])s1)c1ccc(Cl)c(Cl)c1`, `NS(=O)(=O)c1cc(C(=O)N/N=C/c2ccc([N+](=O)[O-])s2)ccc1Cl` is 20-fold higher in IC90: 0.87 µM for the first, 17.2 µM for the second.

First: Cc1cccc(C(=O)N/N=C/c2ccc([N+](=O)[O-])s2)c1
Second: O=C(N/N=C/c1ccc([N+](=O)[O-])s1)c1cccc(O)c1
The IC90 of the first is 2.5-fold higher: 19 µM for the first, 7.55 µM for the second.

Going from `O=C(N/N=C/c1ccc([N+](=O)[O-])o1)c1ccc([N+](=O)[O-])c(O)c1` to `COc1cc(C(=O)N/N=C/c2ccc([N+](=O)[O-])o2)ccc1[N+](=O)[O-]`, the IC90 falls from 48.9 µM to 20.2 µM (2.4-fold).

Going from `O=C(N/N=C/c1ccc([N+](=O)[O-])s1)c1ccc([N+](=O)[O-])c(O)c1` to `COc1cc(C(=O)N/N=C/c2ccc([N+](=O)[O-])s2)ccc1[N+](=O)[O-]`, the IC90 falls from 18.4 µM to 3.91 µM (4.7-fold).

Compared with `O=C(N/N=C/c1ccc([N+](=O)[O-])o1)c1ccc(Cl)cc1`, `O=C(N/N=C/c1ccc([N+](=O)[O-])s1)c1ccc(Cl)cc1` is 4.9-fold lower in IC90: 23.8 µM for the first, 4.84 µM for the second.

Compared with `COc1cc(C(=O)N/N=C/c2ccc([N+](=O)[O-])o2)ccc1C`, `COc1ccc(C(=O)N/N=C/c2ccc([N+](=O)[O-])o2)cc1N` is 2.5-fold higher in IC90: 52.8 µM for the first, 131 µM for the second.

Compared with `O=C(N/N=C/c1ccc([N+](=O)[O-])s1)c1cccc(C(F)(F)F)c1`, `O=C(N/N=C/c1ccc([N+](=O)[O-])s1)c1ccc(C(F)(F)F)cc1` is 3.4-fold lower in IC90: 6.41 µM for the first, 1.89 µM for the second.

Going from `COc1cccc(C(=O)N/N=C/c2ccc([N+](=O)[O-])s2)c1` to `O=C(N/N=C/c1ccc([N+](=O)[O-])s1)c1cccc(Cl)c1`, the IC90 falls from 32.8 µM to 6.78 µM (4.8-fold).

First: Nc1cc(C(=O)N/N=C/c2ccc([N+](=O)[O-])o2)ccc1O
Second: Cc1ccc(C(=O)N/N=C/c2ccc([N+](=O)[O-])o2)cc1N
The IC90 of the first is 34-fold higher: 97.5 µM for the first, 2.88 µM for the second.

Compared with `COc1ccc(C(=O)N/N=C/c2ccc([N+](=O)[O-])s2)cc1`, `Nc1ccc(C(=O)N/N=C/c2ccc([N+](=O)[O-])s2)cc1` is higher in IC90: 26.2 µM for the first, over 34.5 µM for the second.

`O=C(N/N=C/c1ccc([N+](=O)[O-])s1)c1ccccc1` and `O=C(N/N=C/c1ccc([N+](=O)[O-])o1)c1cccc(O)c1` are within 1.5-fold of each other in IC90: 25.4 µM for the first, 28 µM for the second.

For `COc1cccc(C(=O)N/N=C/c2ccc([N+](=O)[O-])o2)c1`, the IC90 was 26.6 µM.

In the case of `CN(C)c1cccc(C(=O)N/N=C/c2ccc([N+](=O)[O-])s2)c1`, the Activity is reported as “inactive”.
For `O=C(N/N=C/c1ccc([N+](=O)[O-])o1)c1ccc(Cl)c([N+](=O)[O-])c1`, the Activity was “inactive”.
In the case of `CN(C)c1ccc(C(=O)N/N=C/c2ccc([N+](=O)[O-])s2)cc1`, the Activity is reported as “inactive”.
`CN(C)c1ccc(C(=O)N/N=C/c2ccc([N+](=O)[O-])o2)cc1` was tested, and the Activity was “inactive”.
